Results as given in ChEMBL document CHEMBL5579886, “Selective Degradation of MLK3 by a Novel CEP1347-VHL-02 PROTAC Compound Limits the Oncogenic Potential of TNBC” (J Med Chem, 2024).
The source made the active and inactive calls. No cut-off for these calls is given here.

Assays:
MCF7 [1] = assay: Effect on ERK pathway in human MCF7 cells at 1 uM measured after 24 hrs by immunoblot analysis; type: functional, cell-based
[2] = molecular target: T1, von Hippel-Lindau disease tumor suppressor/Mitogen-activated protein kinase kinase kinase 11 (Homo sapiens, UniProt Q16584+P40337); assay: PROTAC activity at VHL/MLK3 in carfilzomib-treated human MDA-MB-468 cells assessed as protein degradation at 1 uM measured after 7 hrs by immunoblot analysis; type: cell-based
Method in brief: (§1)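 MCF-7 and MDA-MB-468 cells were seeded at 100 000/well. The next day they were pretreated with 1 μM carfilzomib for 1 h, then treated with 1 μM PROTAC for 7 h, with DMSO as control. Endogenous MLK3 was measured by immunoblot of RIPA lysates.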
Target sequence in this assay (P40337 whole entry, looked up): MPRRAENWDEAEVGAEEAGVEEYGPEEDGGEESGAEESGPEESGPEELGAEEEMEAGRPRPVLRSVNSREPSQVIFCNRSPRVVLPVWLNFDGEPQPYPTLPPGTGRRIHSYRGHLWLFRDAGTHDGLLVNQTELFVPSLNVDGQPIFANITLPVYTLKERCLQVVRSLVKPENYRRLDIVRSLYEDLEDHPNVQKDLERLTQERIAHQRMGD
Target sequence in this assay (Q16584 whole entry, looked up): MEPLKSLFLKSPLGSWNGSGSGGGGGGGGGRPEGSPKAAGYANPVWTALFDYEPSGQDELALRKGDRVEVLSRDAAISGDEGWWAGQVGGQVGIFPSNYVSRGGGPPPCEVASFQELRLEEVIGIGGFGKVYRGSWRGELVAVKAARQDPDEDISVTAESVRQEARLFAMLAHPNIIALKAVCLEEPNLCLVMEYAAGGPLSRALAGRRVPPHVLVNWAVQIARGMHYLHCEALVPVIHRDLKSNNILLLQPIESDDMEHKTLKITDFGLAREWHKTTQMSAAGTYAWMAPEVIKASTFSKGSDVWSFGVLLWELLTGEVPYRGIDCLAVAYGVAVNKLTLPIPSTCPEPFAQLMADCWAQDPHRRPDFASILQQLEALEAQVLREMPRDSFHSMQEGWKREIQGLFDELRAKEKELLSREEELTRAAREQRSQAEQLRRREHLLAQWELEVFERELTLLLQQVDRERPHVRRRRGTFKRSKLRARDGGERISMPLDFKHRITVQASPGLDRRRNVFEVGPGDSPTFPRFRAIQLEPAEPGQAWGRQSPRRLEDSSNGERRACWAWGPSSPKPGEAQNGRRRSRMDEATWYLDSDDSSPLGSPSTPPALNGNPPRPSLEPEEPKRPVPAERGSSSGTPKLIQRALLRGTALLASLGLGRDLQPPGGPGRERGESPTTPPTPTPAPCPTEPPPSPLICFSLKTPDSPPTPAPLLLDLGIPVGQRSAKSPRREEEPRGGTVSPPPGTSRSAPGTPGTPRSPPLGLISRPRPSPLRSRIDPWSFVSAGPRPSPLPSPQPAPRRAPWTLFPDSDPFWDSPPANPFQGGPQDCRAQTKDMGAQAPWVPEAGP

[3] = molecular target: T2, von Hippel-Lindau disease tumor suppressor/Mitogen-activated protein kinase kinase kinase 21 (Homo sapiens) (UniProt P40337+Q5TCX8); assay: PROTAC activity at VHL/DOX-inducible MLK4 (unknown origin) overexpressed in human A-375 cells assessed as protein degradation at 0.1 to 5 uM incubated for 24 hrs by immunoblot analysis; type: cell-based; settings: dose 0.1-5 µM
Method in brief: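 A375 cells carried lentiviral DOX-inducible MLK1, MLK2 or MLK4 and were grown in RPMI-1640 with 10% FBS. Cells were seeded at 100 000/well and induced with 1 μg/mL DOX. After 24 h they were treated at 0.1–5 μM for 24 h, with DMSO as control. Levels were read by ECL immunoblot of RIPA lysates, with GAPDH or β-actin loading control.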

MDA-MB-468 [4] = assay: Inhibition of cell migration in human MDA-MB-468 cells at 1 uM incubated for 24 hrs by transwell assay; type: functional, cell-based
Method in brief: (§2)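 Boyden inserts, 8 μm pores: 200 000 cells in serum-free DMEM with 1 μM PROTAC or DMSO, 20% FBS DMEM below as chemoattractant, 24 h at 37 °C, 5% CO2. Migrated cells fixed, crystal violet stained and counted by image analysis; at least three repeats.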

MDA-MB-468 [5] = assay: Inhibition of colony formation in human MDA-MB-468 cells harboring siMLK3 by crystal violet staining based analysis; type: functional, cell-based
Method in brief: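 MCF-7 or MDA-MB-468 seeded at 10 000 cells/well, transfected next day with MAP3K11 SMARTpool siRNA or nontargeting control siRNA; crystal violet staining 7 days after transfection. Knockdown confirmed by immunoblot.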

[6] = molecular target: T1, von Hippel-Lindau disease tumor suppressor/Mitogen-activated protein kinase kinase kinase 11; assay: PROTAC activity at VHL/MLK3 in human MCF7 cells assessed as protein degradation at 0.1 to 5 uM measured after 24 hrs by Western blot analysis relative to control; type: cell-based; settings: dose 0.1-5 µM
Method in brief: (§3)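 Endogenous MLK3: cells seeded at 100 000/well, treated next day for 24 h with PROTAC at 0.1–5 μM, DMSO control; immunoblot with GAPDH or β-actin loading control. Remaining MLK3 percentage plotted against concentration to derive DC50 and Dmax.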
Target sequence in this assay (P40337 whole entry, looked up): as the sequence (P40337 whole entry, looked up) above
Target sequence in this assay (Q16584 whole entry, looked up): as the sequence (Q16584 whole entry, looked up) above

[7] = molecular target: T3, von Hippel-Lindau disease tumor suppressor/Mitogen-activated protein kinase kinase kinase 10 (Homo sapiens) (UniProt Q02779+P40337); assay: PROTAC activity at VHL/MLK2 in human MCF7 cells assessed as protein degradation at 1 uM incubated for 24 hrs by immunoblot analysis; type: cell-based
Method in brief: (§4)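 Endogenous MLK1, MLK2 or MLK4 levels in MCF-7 and MDA-MB-468 cells. Cells were grown in high-glucose DMEM with 10% FBS, seeded at 100 000 cells/well and treated the next day for 24 h, with DMSO as control. Lysis was in RIPA with protease inhibitor, followed by 10% SDS-PAGE, nitrocellulose transfer and ECL immunoblot with GAPDH or β-actin as loading control.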

[8] = molecular target: T4, von Hippel-Lindau disease tumor suppressor/Mitogen-activated protein kinase kinase kinase 9 (Homo sapiens) (UniProt P80192+P40337); assay: PROTAC activity at IAP/MLK1 in human MDA-MB-468 cells assessed as protein degradation at 1 uM incubated for 24 hrs by immunoblot analysis; type: cell-based; method in brief: as §4
[9] = molecular target: T1, von Hippel-Lindau disease tumor suppressor/Mitogen-activated protein kinase kinase kinase 11; assay: PROTAC activity at VHL/MLK3 in human MDA-MB-468 cells assessed as protein degradation at 1 uM by Western blot analysis; type: cell-based; settings: time 4-48 hrs, TDE = time-dependent effect
Target sequence in this assay (P40337 whole entry, looked up): as the sequence (P40337 whole entry, looked up) above
Target sequence in this assay (Q16584 whole entry, looked up): as the sequence (Q16584 whole entry, looked up) above

[10] = molecular target: T1, von Hippel-Lindau disease tumor suppressor/Mitogen-activated protein kinase kinase kinase 11; assay: PROTAC activity at VHL/MLK3 in human MDA-MB-468 cells assessed as protein degradation measured after 24 hrs by Western blot analysis; type: cell-based; method in brief: as §3
Target sequence in this assay (Q16584 whole entry): as the sequence (Q16584 whole entry, looked up) above
Target sequence in this assay (P40337 whole entry): as the sequence (P40337 whole entry, looked up) above

[11] = molecular target: T4, von Hippel-Lindau disease tumor suppressor/Mitogen-activated protein kinase kinase kinase 9 (Homo sapiens); assay: PROTAC activity at VHL/MLK1 in human MCF7 cells assessed as protein degradation at 1 uM incubated for 24 hrs by immunoblot analysis; type: cell-based; method in brief: as §4
MCF7 [12] = assay: Inhibition of cell migration in human MCF7 cells at 1 uM incubated for 24 hrs by transwell assay; type: functional, cell-based; method in brief: as §2
[13] = molecular target: T1, von Hippel-Lindau disease tumor suppressor/Mitogen-activated protein kinase kinase kinase 11; assay: PROTAC activity at VHL/MLK3 in human MDA-MB-468 cells assessed as protein degradation at 1 uM measured after 24 hrs by immunoblot analysis; type: cell-based
Method in brief: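 MCF-7 and MDA-MB-468 cells were treated for 24 h across 0.1–5 μM, with DMSO as control. MLK3 was immunoblotted and quantified as percent remaining versus concentration, from which DC50 and Dmax were derived.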
Target sequence in this assay (P40337 whole entry, looked up): as above
Target sequence in this assay (Q16584 whole entry, looked up): as the sequence (Q16584 whole entry, looked up) above

[14] = molecular target: T1, von Hippel-Lindau disease tumor suppressor/Mitogen-activated protein kinase kinase kinase 11; assay: PROTAC activity at VHL/DOX-inducible MLK3 (unknown origin) overexpressed in human A-375 cells assessed as protein degradation at 0.1 uM incubated for 24 hrs by immunoblot analysis; type: cell-based
Method in brief: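 A375 cells with DOX-inducible MLK3 were seeded at 100 000/well and induced with 1 μg/mL DOX for 24 h. Eight VHL-based PROTACs were then tested at 0.1–5 μM for 24 h, with DMSO as control. MLK3 was detected by ECL immunoblot of RIPA lysates, normalised to GAPDH or β-actin.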
Target sequence in this assay (P40337 whole entry, looked up): as the sequence (P40337 whole entry, looked up) above
Target sequence in this assay (Q16584 whole entry, looked up): as the sequence (Q16584 whole entry, looked up) above

[15] = molecular target: T1, von Hippel-Lindau disease tumor suppressor/Mitogen-activated protein kinase kinase kinase 11; assay: PROTAC activity at VHL/MLK3 in human MCF7 cells assessed as protein degradation at 1 uM measured after 24 hrs by immunoblot analysis
Target sequence in this assay (P40337 whole entry, looked up): as the sequence (P40337 whole entry, looked up) above
Target sequence in this assay (Q16584 whole entry, looked up): as the sequence (Q16584 whole entry, looked up) above

[16] = molecular target: T4, von Hippel-Lindau disease tumor suppressor/Mitogen-activated protein kinase kinase kinase 9 (Homo sapiens); assay: PROTAC activity at VHL/MLK1 in human MDA-MB-468 cells assessed as protein degradation at 1 uM incubated for 24 hrs by immunoblot analysis; type: cell-based; method in brief: as §4
[17] = molecular target: T2, von Hippel-Lindau disease tumor suppressor/Mitogen-activated protein kinase kinase kinase 21 (Homo sapiens); assay: PROTAC activity at VHL/MLK4 in human MCF7 cells assessed as protein degradation at 1 uM incubated for 24 hrs by immunoblot analysis; type: cell-based; method in brief: as §4
[18] = molecular target: T1, von Hippel-Lindau disease tumor suppressor/Mitogen-activated protein kinase kinase kinase 11; assay: PROTAC activity at VHL/MLK3 in human MCF7 cells assessed as decrease in JNK pathway at 1 uM measured after 24 hrs by immunoblot analysis; type: cell-based
[19] = molecular target: T1, von Hippel-Lindau disease tumor suppressor/Mitogen-activated protein kinase kinase kinase 11; assay: PROTAC activity at VHL/MLK3 in human MDA-MB-468 cells assessed as protein degradation at 0.1 to 5 uM measured after 24 hrs by Western blot analysis relative to control; type: cell-based; settings: dose 0.1-5 µM; method in brief: as §3
[20] = molecular target: T3, von Hippel-Lindau disease tumor suppressor/Mitogen-activated protein kinase kinase kinase 10 (Homo sapiens); assay: PROTAC activity at IAP/MLK2 in human MDA-MB-468 cells assessed as protein degradation at 1 uM incubated for 24 hrs by immunoblot analysis; type: cell-based; method in brief: as §4
[21] = molecular target: T1, von Hippel-Lindau disease tumor suppressor/Mitogen-activated protein kinase kinase kinase 11; assay: PROTAC activity at VHL/MLK3 in carfilzomib-treated human MCF7 cells assessed as protein degradation at 1 uM measured after 7 hrs by immunoblot analysis; type: cell-based; method in brief: as §1
[22] = molecular target: T1, von Hippel-Lindau disease tumor suppressor/Mitogen-activated protein kinase kinase kinase 11; assay: PROTAC activity at VHL/MLK3 in human MDA-MB-468 cells assessed as decrease in JNK pathway at 1 uM measured after 24 hrs by immunoblot analysis; type: cell-based

T4 sequence (P40337 whole entry, looked up): as the sequence (P40337 whole entry, looked up) above
T4 sequence (P80192 whole entry, looked up): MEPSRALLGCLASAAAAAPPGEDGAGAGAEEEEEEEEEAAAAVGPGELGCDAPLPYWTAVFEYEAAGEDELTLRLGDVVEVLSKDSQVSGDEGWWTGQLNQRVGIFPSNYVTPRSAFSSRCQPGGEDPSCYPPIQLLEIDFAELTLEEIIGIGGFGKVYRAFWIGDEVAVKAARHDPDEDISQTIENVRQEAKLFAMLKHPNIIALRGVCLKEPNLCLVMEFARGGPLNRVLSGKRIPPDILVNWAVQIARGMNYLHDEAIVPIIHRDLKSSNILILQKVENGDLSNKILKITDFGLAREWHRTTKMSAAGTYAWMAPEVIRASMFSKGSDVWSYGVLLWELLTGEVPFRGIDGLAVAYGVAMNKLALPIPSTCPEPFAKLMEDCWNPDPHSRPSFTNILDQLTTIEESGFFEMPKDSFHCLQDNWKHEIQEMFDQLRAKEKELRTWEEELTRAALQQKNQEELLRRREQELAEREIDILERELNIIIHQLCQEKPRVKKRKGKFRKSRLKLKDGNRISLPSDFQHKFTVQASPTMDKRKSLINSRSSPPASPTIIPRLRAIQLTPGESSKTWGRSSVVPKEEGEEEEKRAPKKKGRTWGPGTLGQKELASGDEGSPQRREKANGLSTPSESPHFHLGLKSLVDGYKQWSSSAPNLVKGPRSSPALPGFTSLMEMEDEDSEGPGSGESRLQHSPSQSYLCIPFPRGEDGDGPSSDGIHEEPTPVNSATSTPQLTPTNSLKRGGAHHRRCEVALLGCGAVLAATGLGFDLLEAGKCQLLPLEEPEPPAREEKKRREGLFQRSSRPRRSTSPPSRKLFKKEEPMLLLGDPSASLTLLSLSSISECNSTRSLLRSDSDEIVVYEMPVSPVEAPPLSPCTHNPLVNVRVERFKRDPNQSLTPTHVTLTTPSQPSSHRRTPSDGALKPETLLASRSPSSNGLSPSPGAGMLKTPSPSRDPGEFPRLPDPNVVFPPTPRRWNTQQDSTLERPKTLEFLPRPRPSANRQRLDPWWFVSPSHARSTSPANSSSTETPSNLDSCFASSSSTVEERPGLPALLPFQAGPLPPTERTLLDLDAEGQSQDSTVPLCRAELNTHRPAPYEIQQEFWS
T3 sequence (P40337 whole entry, looked up): as the sequence (P40337 whole entry, looked up) above
T3 sequence (Q02779 whole entry, looked up): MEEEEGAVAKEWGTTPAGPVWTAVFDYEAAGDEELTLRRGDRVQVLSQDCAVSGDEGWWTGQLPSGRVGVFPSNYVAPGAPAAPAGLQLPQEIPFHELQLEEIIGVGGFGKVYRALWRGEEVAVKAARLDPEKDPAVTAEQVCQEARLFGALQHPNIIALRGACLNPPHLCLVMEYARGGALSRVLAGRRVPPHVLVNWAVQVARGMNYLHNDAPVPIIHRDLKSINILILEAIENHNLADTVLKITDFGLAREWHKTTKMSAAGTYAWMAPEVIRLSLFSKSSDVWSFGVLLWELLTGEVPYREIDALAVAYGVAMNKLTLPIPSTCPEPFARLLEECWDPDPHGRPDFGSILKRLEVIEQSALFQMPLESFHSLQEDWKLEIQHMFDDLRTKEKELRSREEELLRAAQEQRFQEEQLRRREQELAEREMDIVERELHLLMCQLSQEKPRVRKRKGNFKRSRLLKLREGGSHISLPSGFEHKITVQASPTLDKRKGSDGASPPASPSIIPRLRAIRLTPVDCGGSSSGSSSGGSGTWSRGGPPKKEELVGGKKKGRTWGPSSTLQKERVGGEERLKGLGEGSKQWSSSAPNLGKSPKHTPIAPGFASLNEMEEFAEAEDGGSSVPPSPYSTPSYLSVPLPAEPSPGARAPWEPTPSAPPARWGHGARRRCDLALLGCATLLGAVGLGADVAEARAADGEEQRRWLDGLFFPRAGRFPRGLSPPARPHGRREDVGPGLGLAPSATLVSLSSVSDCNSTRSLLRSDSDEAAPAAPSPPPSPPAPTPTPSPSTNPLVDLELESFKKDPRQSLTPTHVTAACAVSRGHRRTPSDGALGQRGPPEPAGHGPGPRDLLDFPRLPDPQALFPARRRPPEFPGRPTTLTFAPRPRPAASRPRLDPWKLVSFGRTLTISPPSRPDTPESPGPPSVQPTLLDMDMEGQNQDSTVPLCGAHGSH

CCSCc1ccc2c(c1)c1c3c(c4c5cc(CSCC)ccc5n5c4c1n2[C@H]1C[C@](O)(C(=O)NCCOCCOCCOCC(=O)N[C@H](C(=O)N2C[C@H](O)C[C@H]2C(=O)N[C@@H](C)c2ccc(-c4scnc4C)cc2)C(C)(C)C)[C@]5(C)O1)CNC3=O
Activity (MCF7 [1]): inactive
Activity [2]: inactive
Activity [3]: inactive
inhibition (MDA-MB-468 [4]): Active
inhibition (MDA-MB-468 [5]): Active
Emax [6]: 77%
Activity [7]: inactive
Activity [8]: inactive
Activity [9]: Tde
DC50 [10]: 300 nM
Activity [11]: inactive
inhibition (MCF7 [12]): inactive
Activity [13]: Active
Activity [14]: Active
Activity [15]: Active
Activity [16]: inactive
Activity [17]: inactive
Activity [18]: Active
Emax [19]: 63%
Activity [20]: inactive
Activity [21]: inactive
Activity [22]: Active
